An excerpt weighted towards active compounds, which were near 2.6% of everything screened.
Exocytosis inh: lytic granule exocytosis inhibition | TALL-104 LAMP-1 surface exposure, flow cytometry; cells stimulated with thapsigargin and PMA | inhibition, % at 10 µM | 360,000 tested, 0.66% active | AID 651702;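 active means inhibition above about 55%, limit read from the data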
MC4R antag cAMP: antagonists of human melanocortin 4 receptor (MC4R); P32245; MC4R-expressing cells, MTII-stimulated cAMP, LANCE TR-FRET; inhibition, % at 6.5 µM; 360,000 tested, 0.48% active; AID 540295;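 active means inhibition above its plate's cutoff, the mean of tested wells on that plate plus 3 SD, cut at about 29% in these data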;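 further: 0% = Melanotan II alone and 100% = Melanotan II plus saturating MCL0020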
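Assay system: U2OS-MC4R stable cell line; Also added: Melanotan II; Technique: Eu-cAMP/anti-cAMP TR-FRET, emission 671 nm; Times: 30-min compound, 1-h challenge, 1-h detection, room temperature.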
MC4R barr agon: human MC4R agonism via beta-arrestin; P32245; U2OS MC4R beta-arrestin complementation, luminescence; percent of melanotan II response, DMSO zero; activation, % at 8.9 µM; 360,000 tested, 0.98% active;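 active means activation above a per-plate cutoff, the mean activation of sample wells on that plate plus 3 SD, cut at about 8% in these data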
hiPSC survival: increases survival of single human iPS cells; hiPSC single-cell survival, ATPlite luminescence; 100% = ROCK inhibitor wells, 0% = DMSO; survival enhancement, % at 20 µM; 360,000 tested, 0.044% active; in the data active means survival enhancement above about 18%;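 further: cells exposed to compounds for 16 hours before the ATP read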
Tb MetRS inh: Trypanosoma brucei MetRS inhibition; inhibition, % at 11.9 µM; purified T. brucei MetRS, ATP depletion, Kinase-Glo luminescence; 360,000 tested, 0.4% active;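 active means inhibition above a per-plate cutoff of the control wells' mean inhibition plus 3 SD, cut at about 5.5% in these data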;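 further: 0% = DMSO wells median and 100% = median of wells with control inhibitor compound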
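Dosing: 11.9 µM single point; system: parasite MetRS enzyme; technique: luminescence of leftover ATP; times: 15 min enzyme-compound preincubation, 2 h reaction, 10 min detection, 25 °C; replicates: each compound tested once; read-out basis: percent inhibition relative to median high and low control wells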
ABCB6 inh MLPCN: human ABCB6 transporter inhibition. Q9NP58. K562-ABCB6 porphyrin accumulation, flow cytometry, 1 h; active compounds read low. 360,000 tested, 0.19% active. AID 602162. fluorescence ratio to DMSO, % at 10 µM;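 active means fluorescence ratio to DMSO below 75%, the collection mean minus 3 SD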;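 further: signal is porphyrin accumulated inside mitochondria; 100% equals median channel fluorescence of DMSO control wells; lower ratio means ABCB6 inhibition with less porphyrin fluorescence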
MC4R barr ag: human MC4R beta-arrestin agonism confirmation. shares compounds with MC4R barr agon. U2OS MC4R beta-arrestin recruitment, luminescence; scaled DMSO 0%, Melanotan II 100%. activation, % at 8.9 µM. 2,400 tested, 31% active. AID 602192;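 active means mean activation across replicates above the hit cutoff set in the earlier primary screen, cut at about 8% in these data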
MOR-DOR barr ag: OPRM1-OPRD1 heterodimer agonism counter-screen | activation, % at 9.2 µM | shares compounds with MC4R barr agon | 2,400 tested, 5.8% active | U2OS PathHunter beta-arrestin, beta-gal luminescence; percent of deltorphin B response, DMSO zero;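 active means mean activation across replicates exceeds the hit threshold derived in the earlier primary screen, cut at about 18% in these data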;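 further: 100% = deltorphin B at 0.9 µM final and 0% = DMSO alone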
Target sequence (P35372 whole entry, looked up): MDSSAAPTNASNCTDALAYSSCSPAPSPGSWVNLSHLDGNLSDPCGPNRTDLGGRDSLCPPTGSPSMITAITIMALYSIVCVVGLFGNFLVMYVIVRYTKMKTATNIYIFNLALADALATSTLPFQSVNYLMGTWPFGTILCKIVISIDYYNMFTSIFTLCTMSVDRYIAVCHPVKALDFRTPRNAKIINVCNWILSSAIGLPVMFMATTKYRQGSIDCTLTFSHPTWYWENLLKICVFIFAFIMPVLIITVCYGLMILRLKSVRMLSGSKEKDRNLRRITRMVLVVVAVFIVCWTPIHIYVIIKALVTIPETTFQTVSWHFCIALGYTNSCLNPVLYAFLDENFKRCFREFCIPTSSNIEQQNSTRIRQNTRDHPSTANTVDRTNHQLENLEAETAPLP
Target sequence (P41143 whole entry, looked up): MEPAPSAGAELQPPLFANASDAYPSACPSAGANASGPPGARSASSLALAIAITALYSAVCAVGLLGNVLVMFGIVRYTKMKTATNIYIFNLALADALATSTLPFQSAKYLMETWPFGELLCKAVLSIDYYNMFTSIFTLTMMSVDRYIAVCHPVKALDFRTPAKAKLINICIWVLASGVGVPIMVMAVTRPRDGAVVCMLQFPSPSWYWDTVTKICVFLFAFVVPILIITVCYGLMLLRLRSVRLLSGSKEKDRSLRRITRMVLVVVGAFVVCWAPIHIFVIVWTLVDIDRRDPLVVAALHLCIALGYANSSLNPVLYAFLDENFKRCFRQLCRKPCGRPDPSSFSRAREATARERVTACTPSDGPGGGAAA
Starred values were filed as active, the others as inactive.

Results for COc1cc(/C=N/NC(=O)c2sc3nc(C)cc(C)c3c2N)ccc1O ?
Exocytosis inh: 1.6; MC4R antag cAMP: 0.9; MC4R barr agon: 15.9*; hiPSC survival: -0.6; Tb MetRS inh: -0.4; ABCB6 inh MLPCN: 92.0; MC4R barr ag: 1.3; MOR-DOR barr ag: 3.3

How did COc1ccc(S(=O)(=O)N2CCOCC2)cc1NC(=O)CNC(=O)c1cccs1 do in these assays?
Exocytosis inh: -0.7; MC4R antag cAMP: 12.2; MC4R barr agon: -4.3; hiPSC survival: -0.3; Tb MetRS inh: -0.3; ABCB6 inh MLPCN: 92.0

How did O=C(CCCOc1ccc(Cl)cc1Cl)N/N=C/c1ccc(Cl)cc1 do in these assays?
Exocytosis inh: -2.7; MC4R antag cAMP: 4.1; MC4R barr agon: 9.8*; hiPSC survival: -0.7; Tb MetRS inh: 1.9; ABCB6 inh MLPCN: 98.0; MC4R barr ag: 7.5; MOR-DOR barr ag: 2.0

Results for N#Cc1ccc2c(=O)n(-c3ccccc3)sc2c1 ?
Exocytosis inh: 48.0; MC4R antag cAMP: 12.9; MC4R barr agon: -3.5; hiPSC survival: -1.1; Tb MetRS inh: -0.3; ABCB6 inh MLPCN: 97.0

How did CSc1nc(N)c(C(=O)NC2CCCCC2)s1 do in these assays?
Exocytosis inh: -5.8; MC4R antag cAMP: -0.2; MC4R barr agon: -0.2; hiPSC survival: 1.0; Tb MetRS inh: -1.4; ABCB6 inh MLPCN: 95.0

How did CCCC[N+](CC#Cc1ccccc1)(CCCC)CCCS(=O)(=O)[O-] do in these assays?
Exocytosis inh: 0.1; MC4R antag cAMP: -4.5; MC4R barr agon: 0.4; hiPSC survival: -0.1; Tb MetRS inh: -1.0; ABCB6 inh MLPCN: 92.0

Results for COC(=O)c1cccc(NC(=O)c2nn(C(C)C)c(=O)c3ccccc23)c1 ?
Exocytosis inh: -1.4; MC4R antag cAMP: 3.0; MC4R barr agon: 13.8*; hiPSC survival: 3.9; Tb MetRS inh: -0.6; ABCB6 inh MLPCN: 100.0; MC4R barr ag: 0.0; MOR-DOR barr ag: 3.3

What do the screens show for `O=C(N/N=C/c1cccc(O)c1)c1ccc(COc2ccccc2Br)cc1`?
Exocytosis inh: 14.4; MC4R antag cAMP: 1.6; MC4R barr agon: 12.5*; hiPSC survival: 2.2; Tb MetRS inh: 0.0; ABCB6 inh MLPCN: 99.0; MC4R barr ag: 6.3; MOR-DOR barr ag: 3.4

What do the screens show for `Cc1cccc(NC(=O)Nc2ccc3c(c2)N(C)C(=O)CS3)n1`?
Exocytosis inh: 0.5; MC4R antag cAMP: 2.8; MC4R barr agon: -2.0; hiPSC survival: 2.6; Tb MetRS inh: -0.7; ABCB6 inh MLPCN: 101.0

Results for CCOC(=O)CCCCC1C(CCCC(=O)OCC)C=NN1C (centres undefined) ?
Exocytosis inh: 5.5; MC4R antag cAMP: -1.2; MC4R barr agon: -1.1; hiPSC survival: 4.0; Tb MetRS inh: -0.4; ABCB6 inh MLPCN: 103.0

What do the screens show for `CC(C)CC(=O)OC1C(N2CCOCC2)c2c(ccc(/C=C/C(=O)N3CCOCC3)c2O)OC1(C)C` (centres undefined)?
Exocytosis inh: 2.7; MC4R antag cAMP: 0.7; MC4R barr agon: 12.4*; hiPSC survival: -0.3; Tb MetRS inh: -0.4; ABCB6 inh MLPCN: 96.0; MC4R barr ag: 5.0; MOR-DOR barr ag: 3.2

How did Clc1ccc(Cl)c(-c2nn3c(COc4ccccc4)nnc3s2)c1 do in these assays?
Exocytosis inh: -0.6; MC4R antag cAMP: 11.7; MC4R barr agon: 17.2*; hiPSC survival: -2.0; Tb MetRS inh: -0.1; ABCB6 inh MLPCN: 91.0; MC4R barr ag: 11.4*; MOR-DOR barr ag: 3.5

What do the screens show for `Cc1ccc(S(=O)(=O)N2[C@@H](c3ccc(C(C)(C)C)cc3)C(C(=O)O)=CC[C@H]2c2ccc(C(C)C)cc2)cc1`?
Exocytosis inh: 4.9; MC4R antag cAMP: 9.3; MC4R barr agon: 19.8*; hiPSC survival: 1.1; Tb MetRS inh: -0.7; ABCB6 inh MLPCN: 92.0; MC4R barr ag: 15.3*; MOR-DOR barr ag: 5.0

How did COc1ccc2c(c1)CCc1c(C(=O)Nc3ccn(Cc4ccc(C)cc4)n3)noc1-2 do in these assays?
Exocytosis inh: 0.7; MC4R antag cAMP: -12.6; MC4R barr agon: 30.1*; hiPSC survival: 0.3; Tb MetRS inh: -0.3; ABCB6 inh MLPCN: 91.0; MC4R barr ag: 36.9*; MOR-DOR barr ag: 8.1

How did O=c1c2cnn(-c3ccc(F)cc3)c2ncn1Cc1ccccc1 do in these assays?
Exocytosis inh: 11.5; MC4R antag cAMP: 2.9; MC4R barr agon: 13.9*; hiPSC survival: -0.5; Tb MetRS inh: -0.6; ABCB6 inh MLPCN: 102.0; MC4R barr ag: -0.1; MOR-DOR barr ag: 4.3

How did CCOC(=O)C1(C)CCCCCN1C(=O)c1ccc(OC)c(C(F)(F)F)c1 (centres undefined) do in these assays?
Exocytosis inh: 0.5; MC4R antag cAMP: 13.3; MC4R barr agon: 10.3*; hiPSC survival: 6.7; Tb MetRS inh: -0.2; ABCB6 inh MLPCN: 100.0; MC4R barr ag: 3.4; MOR-DOR barr ag: 5.1

Results for CCOc1ccc(NC(=O)/C=C/c2ccccc2)c([N+](=O)[O-])c1 ?
Exocytosis inh: -3.2; MC4R antag cAMP: -9.2; MC4R barr agon: 12.9*; hiPSC survival: 0.6; Tb MetRS inh: -1.1; ABCB6 inh MLPCN: 96.0; MC4R barr ag: 2.5; MOR-DOR barr ag: 9.0

Results for O=C(O)CCC(=O)N1N=C(c2ccco2)CC1c1cccs1 (centres undefined) ?
Exocytosis inh: 0.5; MC4R antag cAMP: 5.8; MC4R barr agon: -1.2; hiPSC survival: 9.1; Tb MetRS inh: 0.6; ABCB6 inh MLPCN: 100.0

Results for COc1ccc(-c2cnc3c(NC(C)=O)cc(-c4ccccc4OC)cn23)cc1OC ?
Exocytosis inh: inconclusive; MC4R antag cAMP: -27.6; MC4R barr agon: 22.1*; hiPSC survival: 0.3; Tb MetRS inh: -0.3; ABCB6 inh MLPCN: 100.0; MC4R barr ag: 25.2*; MOR-DOR barr ag: 2.4

How did COc1ccc2c(c1)CCc1c(C(=O)NCCc3ccc(OC)c(OC)c3)noc1-2 do in these assays?
Exocytosis inh: 0.9; MC4R antag cAMP: -7.2; MC4R barr agon: 20.3*; hiPSC survival: -0.6; Tb MetRS inh: -0.7; ABCB6 inh MLPCN: 98.0; MC4R barr ag: 6.2; MOR-DOR barr ag: 3.0

What do the screens show for `CCOC(=O)c1cc(C)n(-c2c(C)n(C)n(-c3ccccc3)c2=O)c1C`?
Exocytosis inh: -2.8; MC4R antag cAMP: 10.7; MC4R barr agon: 0.3; hiPSC survival: -3.4; Tb MetRS inh: -0.1; ABCB6 inh MLPCN: 104.0

Results for Cc1ccc2nc(-c3ccc(NC(=O)COC(=O)c4ccco4)cc3)sc2c1 ?
Exocytosis inh: 3.9; MC4R antag cAMP: -12.8; MC4R barr agon: -0.6; hiPSC survival: -2.9; Tb MetRS inh: -0.6; ABCB6 inh MLPCN: 94.0

Results for O=C(CCN1C(=O)/C(=C/C=C/c2ccccc2)SC1=S)Nc1ccccn1 ?
Exocytosis inh: -0.5; MC4R antag cAMP: 14.4; MC4R barr agon: 34.1*; hiPSC survival: -0.6; Tb MetRS inh: -0.3; ABCB6 inh MLPCN: 101.0; MC4R barr ag: 21.6*; MOR-DOR barr ag: 11.8

Screens (PubChem)
